Reference: ChEMBL document CHEMBL4665845, “CRISPR-Cas9 Genome-Wide Knockout Screen Identifies Mechanism of Selective Activity of Dehydrofalcarinol in Mesenchymal Stem-like Triple-Negative Breast Cancer Cells” (2020)
Active and inactive are the calls of the source. The rule behind the calls is not given here.

Assays:
[1] = system: MDA-MB-231; assay: Growth inhibition of human MDA-MB-231 cells after 48 hrs by SRB assay; format: functional
Summary of the method: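 Cells were exposed to compound for 48 h, and growth was read by sulforhodamine B staining. TGI (total growth inhibition concentration, μM) was taken from concentration–response curves, n = 3, means ± SEM. MDA-MB-231 cells were grown in IMEM with 10% FBS at 37 °C in 5% CO2.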

[2] = system: BT-549; assay: Growth inhibition of human BT-549 cells after 48 hrs by SRB assay; format: functional
[3] = species: Homo sapiens; assay: Selectivity index, ratio of TGI for growth inhibitor of human BT-549 to TGI for growth inhibitor of human MDA-MB-231; format: functional
[4] = system: MDA-MB-231; assay: Cytotoxicity against human MDA-MB-231 cells harboring CRISPR/Cas9 assessed as reduction in cell viability at 300 nM by SRB assay; format: functional, cell-based
[5] = system: TC-32; assay: Antiproliferative activity against human TC-32 cells assessed as reduction in cell viability after 48 hrs by SRB assay; format: functional, cell-based
[6] = system: SK-ES1; assay: Antiproliferative activity against human SK-ES1 cells assessed as reduction in cell viability after 48 hrs by SRB assay; format: functional, cell-based
[7] = system: MDA-MB-231; assay: Induction of cell cycle arret in human MDA-MB-231 cells assessed as G2/M phase accumulation at LC50 concentration after 18 hrs by Krishan's staining based cell analyzer method; format: functional
Summary of the method: (§1)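 MDA-MB-231 cells were treated at the LC50 concentration for 18 h, and cell cycle distribution was then assessed.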

[8] = system: MDA-MB-231; assay: Induction of cell cycle arret in human MDA-MB-231 cells assessed as G1 phase accumulation at LC50 concentration after 18 hrs by Krishan's staining based cell analyzer method; format: functional; summary of the method: as §1
[9] = system: MDA-MB-231; assay: Induction of cell cycle arret in human MDA-MB-231 cells assessed as S phase accumulation at LC50 concentration after 18 hrs by Krishan's staining based cell analyzer method; format: functional; summary of the method: as §1
[10] = molecular target: Ribosomal protein S6 kinase beta-1 (Homo sapiens) (UniProt P23443); assay: Inhibition of phosphorylation of P70S6K at T389 residue in human MDA-MB-231 cells at 300 nM preincubated for 6 hrs followed FBS-stimulation and measured after 0.25 to 2 hrs by immunoblotting analysis; format: cell-based; settings: time hrs <=8
[11] = system: MDA-MB-231; assay: Effect on P70S6K regulation in human MDA-MB-231 cells at 300 nM preincubated for 6 hrs followed FBS-stimulation and measured after 0.25 to 2 hrs by immunoblotting analysis; format: functional, cell-based; settings: time hrs <=8
[12] = molecular target: Mitogen-activated protein kinase; ERK1/ERK2 (Homo sapiens) (UniProt P27361+P28482); assay: Inhibition of phosphorylation of Erk1/2 in human MDA-MB-231 cells at 300 nM preincubated for 6 hrs followed FBS-stimulation and measured after 0.25 to 2 hrs by immunoblotting analysis; format: cell-based; settings: time hrs <=8
[13] = system: MDA-MB-231; assay: Effect on Erk1/2 regulation in human MDA-MB-231 cells at 300 nM preincubated for 6 hrs followed FBS-stimulation and measured after 0.25 to 2 hrs by immunoblotting analysis; format: functional, cell-based; settings: time hrs <=8
[14] = molecular target: Serine/threonine-protein kinase AKT (Homo sapiens) (UniProt P31751+Q9Y243+P31749); assay: Inhibition of phosphorylation of Akt at S473 residue in human MDA-MB-231 cells at 300 nM preincubated for 6 hrs followed FBS-stimulation and measured after 0.25 to 2 hrs by immunoblotting analysis; format: cell-based; settings: time hrs <=8
[15] = system: MDA-MB-231; assay: Effect on Akt regulation in human MDA-MB-231 cells at 300 nM preincubated for 6 hrs followed FBS-stimulation and measured after 0.25 to 2 hrs by immunoblotting analysis; format: functional, cell-based; settings: time hrs <=8
[16] = system: MDA-MB-231; assay: Cytotoxicity against human MDA-MB-231 cells assessed as reduction in cell viability at 0.03 to 3 uM after 48 hrs in presence of GW9662 by SRB assay; format: functional, cell-based; settings: dose microM 0.03-3, time 48.0 hrs
[17] = system: MDA-MB-453; assay: Cytotoxicity against human MDA-MB-453 cells assessed as reduction in cell viability at 0.03 to 3 uM after 48 hrs in presence of GW9662 by SRB assay; format: functional, cell-based; settings: dose microM 0.03-3, time 48.0 hrs
[18] = system: A673; assay: Antiproliferative activity against human A673 cells assessed as reduction in cell viability after 48 hrs by SRB assay; format: functional, cell-based
[19] = system: MDA-MB-231; assay: Cytotoxicity against CRISPR/Cas9-mediated HSD17B11 knock-out human MDA-MB-231 cells at 1 uM incubated for 2 weeks; format: functional, cell-based
Summary of the method: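 Doxycycline-inducible Cas9 MDA-MB-231 cells were transduced with the pooled Brunello sgRNA lentiviral library (0.005 μg/mL polybrene, 5 h), then selected in 1 μg/mL puromycin for 72 h. Cas9 was induced with 50 ng/mL doxycycline for 48 h. Cells were treated with 1 μM for 14 days, refreshing medium and compound every 3–4 days, and recovered 2 days before sgRNA sequencing. Enrichment was compared with input and vehicle.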

[20] = system: MDA-MB-231; assay: Cytotoxicity against HSD17B11 siRNA knock-out human MDA-MB-231 cells assessed as reduction in cell viability at 300 nM incubated for 48 hrs by SRB assay; format: functional, cell-based
Summary of the method: (§2)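 MDA-MB-231 cells were reverse-transfected with HSD17B11 siRNA (12.5 nM final, 0.025% RNAiMAX, antibiotic-free medium) or mock for 48 h. Cells were then replated, allowed to attach for 4–6 h, and treated for 48 h. Read-out was SRB viability and TGI, n = 3. Knockdown vs mock was compared by paired two-tailed t-test.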

[21] = Ratio of TGI for cytotoxicity against HSD17B11 siRNA knock-out human MDA-MB-231 cells to TGI for cytotoxicity against human MDA-MB-231 cells; format: functional; summary of the method: as §2
[22] = system: BT-549; assay: Cytotoxicity against human BT-549 cells over expressing HSD17B11 assessed as reduction in cell viability at 1 to 10 uM by SRB assay; format: functional, cell-based; settings: dose microM 1-10
Summary of the method: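 BT-549 cells were transfected with a plasmid expressing HSD17B11-GFP from a constitutive CMV promoter, with mock-transfected cells as control. Overexpression was confirmed by immunoblot, and sensitivity was measured by SRB assay.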

[23] = system: RD; assay: Antiproliferative activity against human RDES cells assessed as reduction in cell viability after 48 hrs by SRB assay; format: functional, cell-based
[24] = system: MDA-MB-157; assay: Growth inhibition of human MDA-MB-157 cells after 48 hrs by SRB assay; format: functional
[25] = system: HCC1806; assay: Growth inhibition of human HCC1806 cells after 48 hrs by SRB assay; format: functional
[26] = system: MDA-MB-468; assay: Growth inhibition of human MDA-MB-468 cells after 48 hrs by SRB assay; format: functional
[27] = system: MDA-MB-453; assay: Growth inhibition of human MDA-MB-453 cells after 48 hrs by SRB assay; format: functional
[28] = species: Homo sapiens; assay: Selectivity index, ratio of LC50 for growth inhibitor of human MDA-MB-157 to LC50 for growth inhibitor of human MDA-MB-231; format: functional
Summary of the method: (§3)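 Selectivity index is the LC50 of the named TNBC line divided by the LC50 in MDA-MB-231 cells.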

[29] = species: Homo sapiens; assay: Selectivity index, ratio of LC50 for growth inhibitor of human BT-549 to LC50 for growth inhibitor of human MDA-MB-231; format: functional; summary of the method: as §3
[30] = species: Homo sapiens; assay: Selectivity index, ratio of LC50 for growth inhibitor of human […] to LC50 for growth inhibitor of human MDA-MB-231; format: functional; summary of the method: as §3
[31] = species: Homo sapiens; assay: Selectivity index, ratio of LC50 for growth inhibitor of human MDA-MB-468 to LC50 for growth inhibitor of human MDA-MB-231; format: functional; summary of the method: as §3
[32] = species: Homo sapiens; assay: Selectivity index, ratio of LC50 for growth inhibitor of human MDA-MB-453 to LC50 for growth inhibitor of human MDA-MB-231; format: functional; summary of the method: as §3
[33] = read-out: LC50 (the source's name)

Chain of Mitogen-activated protein kinase; ERK1/ERK2 (Homo sapiens) (P27361 whole entry, looked up): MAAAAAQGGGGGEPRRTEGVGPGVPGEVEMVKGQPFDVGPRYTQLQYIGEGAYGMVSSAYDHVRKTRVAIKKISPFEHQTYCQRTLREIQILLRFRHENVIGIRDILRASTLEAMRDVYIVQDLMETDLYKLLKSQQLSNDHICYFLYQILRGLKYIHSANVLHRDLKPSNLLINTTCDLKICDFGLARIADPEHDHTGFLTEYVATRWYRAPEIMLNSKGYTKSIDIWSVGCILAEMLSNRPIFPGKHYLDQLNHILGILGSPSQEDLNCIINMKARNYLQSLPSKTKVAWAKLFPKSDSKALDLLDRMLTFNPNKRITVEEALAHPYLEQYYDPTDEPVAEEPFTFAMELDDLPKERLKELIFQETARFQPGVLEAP
Chain of Mitogen-activated protein kinase; ERK1/ERK2 (Homo sapiens) (P28482 whole entry, looked up): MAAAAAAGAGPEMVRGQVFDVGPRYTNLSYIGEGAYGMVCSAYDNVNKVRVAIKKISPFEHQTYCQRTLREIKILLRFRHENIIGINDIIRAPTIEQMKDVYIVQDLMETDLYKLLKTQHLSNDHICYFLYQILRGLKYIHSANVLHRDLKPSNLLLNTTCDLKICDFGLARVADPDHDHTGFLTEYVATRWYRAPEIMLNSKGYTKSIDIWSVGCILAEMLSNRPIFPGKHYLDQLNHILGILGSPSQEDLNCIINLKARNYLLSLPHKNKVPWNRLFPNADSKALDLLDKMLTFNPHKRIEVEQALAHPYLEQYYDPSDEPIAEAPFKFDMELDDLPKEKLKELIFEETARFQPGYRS
Chain of Ribosomal protein S6 kinase beta-1 (Homo sapiens) (P23443 whole entry, looked up): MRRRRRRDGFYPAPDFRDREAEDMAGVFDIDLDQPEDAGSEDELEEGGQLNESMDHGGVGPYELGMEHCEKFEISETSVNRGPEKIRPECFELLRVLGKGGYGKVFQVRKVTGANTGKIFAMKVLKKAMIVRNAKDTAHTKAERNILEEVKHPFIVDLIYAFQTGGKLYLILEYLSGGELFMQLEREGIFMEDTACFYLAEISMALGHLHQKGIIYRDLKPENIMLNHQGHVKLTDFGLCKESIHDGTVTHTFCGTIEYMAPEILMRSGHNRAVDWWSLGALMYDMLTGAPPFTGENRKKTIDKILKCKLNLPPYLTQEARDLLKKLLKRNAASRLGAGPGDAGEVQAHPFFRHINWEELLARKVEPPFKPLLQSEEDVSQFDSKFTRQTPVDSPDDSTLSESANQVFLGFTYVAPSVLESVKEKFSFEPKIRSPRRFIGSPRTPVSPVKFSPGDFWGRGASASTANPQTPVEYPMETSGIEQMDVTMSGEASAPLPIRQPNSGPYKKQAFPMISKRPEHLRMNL
Chain of Serine/threonine-protein kinase AKT (Homo sapiens) (P31749 whole entry, looked up): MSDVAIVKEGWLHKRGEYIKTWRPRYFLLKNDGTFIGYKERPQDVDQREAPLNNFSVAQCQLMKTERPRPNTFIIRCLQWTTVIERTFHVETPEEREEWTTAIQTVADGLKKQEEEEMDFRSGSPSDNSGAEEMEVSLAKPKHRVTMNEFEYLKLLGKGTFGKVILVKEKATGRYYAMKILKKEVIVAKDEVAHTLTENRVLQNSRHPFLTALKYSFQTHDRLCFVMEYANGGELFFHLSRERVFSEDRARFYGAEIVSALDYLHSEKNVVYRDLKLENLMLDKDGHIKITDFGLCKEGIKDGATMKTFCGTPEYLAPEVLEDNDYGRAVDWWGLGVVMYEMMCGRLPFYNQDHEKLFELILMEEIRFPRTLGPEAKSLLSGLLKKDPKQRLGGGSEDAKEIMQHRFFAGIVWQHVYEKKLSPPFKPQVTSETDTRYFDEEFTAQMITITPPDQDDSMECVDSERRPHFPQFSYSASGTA
Chain of Serine/threonine-protein kinase AKT (Homo sapiens) (P31751 whole entry, looked up): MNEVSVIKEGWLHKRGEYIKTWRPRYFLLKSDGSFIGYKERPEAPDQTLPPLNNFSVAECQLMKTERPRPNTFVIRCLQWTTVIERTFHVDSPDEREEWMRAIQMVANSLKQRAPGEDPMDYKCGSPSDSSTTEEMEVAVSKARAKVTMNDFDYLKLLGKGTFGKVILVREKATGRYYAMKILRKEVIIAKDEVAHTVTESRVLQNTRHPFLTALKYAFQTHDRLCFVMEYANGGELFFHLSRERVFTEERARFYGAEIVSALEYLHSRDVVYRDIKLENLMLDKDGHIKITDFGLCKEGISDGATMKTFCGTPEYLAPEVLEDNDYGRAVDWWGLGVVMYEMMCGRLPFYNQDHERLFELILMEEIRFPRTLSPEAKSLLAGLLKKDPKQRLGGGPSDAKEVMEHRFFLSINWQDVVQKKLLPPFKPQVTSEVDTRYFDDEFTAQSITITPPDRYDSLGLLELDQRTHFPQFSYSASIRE
Chain of Serine/threonine-protein kinase AKT (Homo sapiens) (Q9Y243 whole entry, looked up): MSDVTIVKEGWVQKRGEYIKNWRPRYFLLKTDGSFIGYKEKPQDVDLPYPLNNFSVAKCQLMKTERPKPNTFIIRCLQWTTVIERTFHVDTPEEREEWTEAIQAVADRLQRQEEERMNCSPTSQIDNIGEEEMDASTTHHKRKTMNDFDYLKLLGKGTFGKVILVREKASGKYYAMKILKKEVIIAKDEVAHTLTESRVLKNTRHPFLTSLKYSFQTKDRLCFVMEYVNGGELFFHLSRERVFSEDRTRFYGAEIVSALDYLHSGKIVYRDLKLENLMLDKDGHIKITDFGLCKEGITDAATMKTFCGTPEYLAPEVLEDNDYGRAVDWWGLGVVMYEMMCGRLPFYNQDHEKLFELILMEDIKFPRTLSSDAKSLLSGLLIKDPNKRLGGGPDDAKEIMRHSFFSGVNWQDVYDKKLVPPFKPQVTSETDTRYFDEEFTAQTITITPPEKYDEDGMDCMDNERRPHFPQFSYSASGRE

For C=CCCCCCC(O)/C=C/C#CC#CC(O)CC (mixture of isomers), the TGI [1] was 4300 nM and the TGI [2] was over 5000 nM.
For C=C[C@@H](O)C#CC#CC/C=C\CCCCCCC, the TGI [1] was 6000 nM, the TGI [2] was 9000 nM and the Selectivity Index [3] was 1.5.
With C=CCCCCC/C=C\CC#CC#CC(O)C=C (mixture of isomers) the Activity [4] was “Active”, the Activity [5] was “Active” and the Activity [6] was “Active”. The Activity [7] was “inactive”, the Activity [8] was “inactive” and the Activity [9] was “inactive”. The inhibition [10] was “inactive”, the Activity [11] was “inactive” and the inhibition [12] was “inactive”. For the same compound, the Activity [13] was “inactive”, the inhibition [14] was “inactive” and the Activity [15] was “inactive”. The Activity [16] was “Active”, the Activity [17] was “Active” and the Activity [18] was “Active”. For the same compound, the Activity [19] was “inactive”, the Activity [20] was “inactive” and the Ratio [21] was 1.7. The Activity [22] was “inactive” and the Activity [23] was “Active”.
Compound C=CCCCCC(O)/C=C/C#CC#CC(O)CC (mixture of isomers) has a TGI [1] of 4800 nM and a TGI [2] of over 10000 nM.
Compound C=CCCC/C=C\C(C#CC#C[C@H](O)C=C)OC(C)=O (some centres not stated) has a TGI [1] of 2500 nM, a TGI [2] of 2000 nM and a Selectivity Index [3] of 0.8.
For C=CCCCCC/C=C\CC#CC#C[C@@H](O)C=C, the GI50 [1] was 51 nM, the TGI [1] was 89 nM and the CC50 [1, 33] was 170 nM. The GI50 [24] was 59 nM, the TGI [24] was 130 nM and the CC50 [24, 33] was 290 nM. It also gave a GI50 [2] of 220 nM, a TGI [2] of 420 nM and a CC50 [2, 33] of 900 nM. For the same compound, the GI50 [25] was 300 nM, the TGI [25] was 540 nM and the CC50 [25, 33] was 1200 nM. It also gave a GI50 [26] of 850 nM, a TGI [26] of 2000 nM and a CC50 [26, 33] of 4400 nM. The GI50 [27] was 2800 nM, the TGI [27] was over 5000 nM and the CC50 [27, 33] was over 5000 nM. The RatioLC50 [28] was 1.7, the RatioLC50 [29] was 5.3 and the RatioLC50 [30] was 7.1. The RatioLC50 [31] was 26, the RatioLC50 [32] was over 29 and the Selectivity Index [3] was 7.3.
C=CCCC/C=C\[C@H](O)C#CC#C[C@H](O)C=C showed a TGI [1] of 12000 nM, a TGI [2] of 29000 nM and a Selectivity Index [3] of 2.4.
